# Experimental data reported in ChEMBL document CHEMBL1125029, “Chemical and biochemical studies of 2-propynylpyrrolidine derivatives. Restricted-rotation analogues of N-methyl-N-(1-methyl-4-pyrrolidino-2-butynyl)acetamide (BM-5)” (J Med Chem, 1990).
# pKi: −log10 of the molar value.
# What was measured:
# [1] = target: Muscarinic receptor M1 and M2 (Rattus norvegicus) (UniProt P08482+P10980); assay: The agonist ratio as the ratio of Ki against [3H]QNB to that of [3H]-CD; type: functional
# [2] = target: Muscarinic acetylcholine receptor; assay: Binding activity to the muscarinic acetylcholine receptor in rat cortex, assayed using [3H]CD as a radioligand.; type: tissue-based
# In short: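 Male Wistar rat cerebral cortex homogenate in 10 mM Na/K phosphate pH 7.4, diluted 1:300 (wet wt/v), ~0.75 mg protein per 2.0 mL. 1 nM radioligand (55.5 Ci/mmol), prepared fresh in buffer. Competitor 10^-12 to 10^-3 M. Nonspecific binding with 10 μM atropine. Rapid filtration on PEI-treated filters, scintillation counting. Apparent Ki by one-site competitive nonlinear regression.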
# [3] = target: Muscarinic acetylcholine receptor; assay: Binding activity to the muscarinic acetylcholine receptor in rat cortex, assayed using [3H]PZ as a radioligand.; type: tissue-based
# In short: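 Rat (male Wistar, 200-250 g) cortex homogenized in ice-cold Na/K phosphate buffer pH 7.4, diluted 1:400, ~0.55 mg protein per 2.0 mL. 0.1 nM radioligand (84.1 Ci/mmol), made fresh just before use. Unlabeled competitor at final 10^-12 to 10^-3 M. 10 μM atropine for nonspecific. Filtered, counted by liquid scintillation. One-site competitive fit gives apparent Ki.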
# [4] = target: Muscarinic acetylcholine receptor; assay: (§1) Binding activity against Muscarinic acetylcholine receptor in rat cortex, using [3H]QNB as a radioligand.; type: tissue-based
# In short: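 Competitor at final 10^-12 to 10^-3 M. 10 μM atropine defines nonspecific binding. Filtration on PEI-soaked GF/B filters, scintillation counting. Apparent Ki from one-site competitive nonlinear fit.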
# [5] = target: Muscarinic acetylcholine receptor; assay: Binding activity to muscarinic acetylcholine receptor in rat heart, assayed using [3H]QNB as a radioligand in the presence of Gpp(NH)p.
# In short: (§2)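 Male Wistar rat heart ventricles flushed, minced, Polytron-homogenized in 10 mM Na/K phosphate pH 7.4, spun 48000 g 15 min 4 °C, resuspended, gauze-filtered, diluted 1:750, 0.15-0.2 mg protein/2.0 mL. 10 μM Gpp(NH)p added to homogenate for line 3. Competitor 10^-12 to 10^-3 M. 10 μM atropine nonspecific. Filtration, scintillation counting. Ki from one-site fit.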
# [6] = target: Muscarinic acetylcholine receptor; assay: Binding activity to muscarinic acetylcholine receptor in rat heart, assayed using [3H]-QNB as a radioligand.; in short: as §2
# [7] = target: T1, Muscarinic acetylcholine receptor M1 (Rattus norvegicus) (UniProt P08482); assay: Muscarinic 1 receptor agonistic activity as the selectivity ratio of Ki against [3H]-QNB to that of [3H]PZ; type: functional
# T1 sequence (whole entry): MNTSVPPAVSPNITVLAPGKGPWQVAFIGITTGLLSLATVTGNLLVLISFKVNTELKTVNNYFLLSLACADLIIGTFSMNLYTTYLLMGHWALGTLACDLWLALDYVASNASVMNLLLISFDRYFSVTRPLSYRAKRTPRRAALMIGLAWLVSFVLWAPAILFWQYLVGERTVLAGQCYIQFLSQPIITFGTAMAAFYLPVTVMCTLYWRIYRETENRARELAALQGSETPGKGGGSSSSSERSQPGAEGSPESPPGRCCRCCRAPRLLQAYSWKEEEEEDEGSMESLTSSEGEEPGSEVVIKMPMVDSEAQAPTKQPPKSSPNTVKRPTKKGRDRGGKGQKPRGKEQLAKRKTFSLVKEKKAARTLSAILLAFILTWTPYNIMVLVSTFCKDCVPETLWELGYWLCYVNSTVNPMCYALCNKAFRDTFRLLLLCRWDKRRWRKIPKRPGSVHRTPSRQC
# [8] = target: T1, Muscarinic acetylcholine receptor M1 (Rattus norvegicus); assay: Muscarinic 1 receptor agonistic activity as the selectivity ratio of Ki against [3H]-QNB+ Gpp(NH)p to that of [3H]PZ; type: functional
# [9] = target: T2, Muscarinic acetylcholine receptor M2 (Rattus norvegicus) (UniProt P10980); assay: Muscarinic 2 receptor agonistic activity was determined as the selectivity ratio of Ki against [3H]QNB+ Gpp(NH)p to that of [3H]QNB; type: functional
# T2 sequence (whole entry): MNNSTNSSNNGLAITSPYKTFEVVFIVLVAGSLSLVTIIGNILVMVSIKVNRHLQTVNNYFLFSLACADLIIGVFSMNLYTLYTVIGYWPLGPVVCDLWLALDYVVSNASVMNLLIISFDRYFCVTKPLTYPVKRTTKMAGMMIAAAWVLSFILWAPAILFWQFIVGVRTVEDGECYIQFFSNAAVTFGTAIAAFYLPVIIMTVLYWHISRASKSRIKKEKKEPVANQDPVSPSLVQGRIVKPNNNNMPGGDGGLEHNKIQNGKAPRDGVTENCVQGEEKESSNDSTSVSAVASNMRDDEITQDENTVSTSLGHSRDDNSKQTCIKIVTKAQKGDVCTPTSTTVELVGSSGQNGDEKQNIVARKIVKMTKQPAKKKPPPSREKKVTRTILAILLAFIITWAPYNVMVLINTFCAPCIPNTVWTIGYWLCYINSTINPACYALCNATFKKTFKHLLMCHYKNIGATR
# [10] = target: Muscarinic acetylcholine receptor; assay: as §1; type: tissue-based; remark: listed apart in the source
# In short: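 Radioligand 250 pM (30.0 Ci/mmol). Competitor at final 10^-12 to 10^-3 M. 10 μM atropine defines nonspecific binding. Filtration on PEI-soaked GF/B filters, scintillation counting. Apparent Ki from one-site competitive nonlinear fit.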
SMILES,Ratio [1],Ki [2],Ki [3],Ki [4],Ki [5],Ki [6],Ratio [7],Ratio [8],Ratio [9],Ki [10],pKi [5]
C(#C[C@H]1CCCN1)CN1CCCC1.Cl.Cl,2.5,1280 nM,6500 nM,3220 nM,19600 nM,12900 nM,2,3,1.5,,
CS(=O)(=O)N1CCC[C@H]1C#CCN1CCCC1.Cl,0.8,3920 nM,6050 nM,3020 nM,15100 nM,9190 nM,1.5,2.5,1.6,,
COC(=O)N1CCC[C@H]1C#CCN1CCCC1,0.4,1440 nM,1480 nM,620 nM,5750 nM,4420 nM,3,3.9,1.3,,
C(#C[C@@H]1CCCN1)CN1CCCC1.Cl.Cl,0.5,5670 nM,2220 nM,,2080 nM,1550 nM,0.7,0.9,1.3,2800 nM,
CS(=O)(=O)N1CCC[C@@H]1C#CCN1CCCC1.Cl,1,1980 nM,4110 nM,1920 nM,13400 nM,5910 nM,1.4,3.3,2.3,,
CC(=O)N1CCC[C@H]1C#CCN(C)C,3.2,15500 nM,40000 nM,,175000 nM,51700 nM,1.3,4.4,3.4,48900 nM,
CC(=O)N1CCC[C@H]1C#CCN1CCCC1.Cl,1.9,2550 nM,2060 nM,,22600 nM,15500 nM,7.5,11,1.5,4960 nM,
COC(=O)N1CCC[C@@H]1C#CCN1CCCC1,1.5,530 nM,1590 nM,810 nM,5060 nM,2940 nM,1.8,3.2,1.7,,
Cl.O=C(N1CCC[C@H]1C#CCN1CCCC1)C(F)(F)F,1.6,2220 nM,3100 nM,3450 nM,8860 nM,6400 nM,2.1,2.9,1.4,,
CN(C)CC#C[C@H]1CCCN1C(=O)OC(C)(C)C,12.8,250 nM,5600 nM,3200 nM,19600 nM,5160 nM,0.9,3.5,3.8,,
CCOC(=O)N1CCC[C@H]1C#CCN1CCCC1,0.5,610 nM,100 nM,310 nM,1000 nM,850 nM,8.5,10,1.2,,
CC(=O)N1CCC[C@@H]1C#CCN1CCCC1.Cl,1,450 nM,170 nM,430 nM,1630 nM,610 nM,3.6,9.6,2.7,,
Cl.O=C(N1CCC[C@@H]1C#CCN1CCCC1)C(F)(F)F,0.8,440 nM,140 nM,360 nM,1070 nM,1230 nM,8.8,7.6,0.9,,
CC(=O)N1CCC[C@@H]1C#CC[N+](C)(C)C,20.3,110 nM,1630 nM,2230 nM,5470 nM,2070 nM,1.3,3.4,2.6,,
CC(C)(C)OC(=O)N1CCC[C@@H]1C#CCN1CCCC1,3,220 nM,420 nM,660 nM,,1320 nM,3.1,4.7,1.5,,5.71
O=CN1CCC[C@@H]1C#CCN1CCCC1,0.7,3350 nM,1180 nM,2390 nM,3120 nM,3260 nM,2.7,2.5,1,,
CN(C)CC#C[C@@H]1CCCN1C(=O)OC(C)(C)C,3.5,3300 nM,9040 nM,11400 nM,14100 nM,13400 nM,1.5,1.6,1.1,,
CC(=O)N1CCC[C@H]1C#CC[N+](C)(C)C,5,4150 nM,13900 nM,,47100 nM,16400 nM,1.2,3.4,2.9,20900 nM,
CN(C)CC#C[C@H]1CCCN1.Cl.Cl,0.5,37080 nM,25200 nM,18700 nM,29300 nM,28500 nM,1.1,1.2,1,,
O=C1CCCN1CC#CCN1CCCC1 [OXOTREMORINE],120,0.5 nM,140 nM,60 nM,140 nM,4 nM,0.03,1,35,,
CC(=O)N1CCC[C@@H]1C#CCN(C)C,8.4,1650 nM,5250 nM,13800 nM,42400 nM,11800 nM,2.2,8.1,3.6,,
CC(C)(C)OC(=O)N1CCC[C@H]1C#CCN1CCCC1,3,330 nM,70 nM,980 nM,900 nM,130 nM,1.9,13,6.9,,
CCOC(=O)N1CCC[C@@H]1C#CCN1CCCC1,2.3,510 nM,190 nM,1160 nM,1040 nM,940 nM,4.9,5.5,1.1,,
